Assay results published in ChEMBL document CHEMBL4229483, “Synthesis and evaluation of an orally available "Y"-shaped biaryl peroxisome proliferator-activated receptor δ agonist” (Bioorg Med Chem, 2018).

target: T1, Peroxisome proliferator-activated receptor gamma (Homo sapiens, UniProt P37231); assay: Transactivation of human PPARgamma expressed in monkey CV-1 cells coexpressing TK-PPRE-Luc after 24 hrs by luciferase reporter gene assay; format: cell-based; details: not given
T1 sequence (P37231 whole entry): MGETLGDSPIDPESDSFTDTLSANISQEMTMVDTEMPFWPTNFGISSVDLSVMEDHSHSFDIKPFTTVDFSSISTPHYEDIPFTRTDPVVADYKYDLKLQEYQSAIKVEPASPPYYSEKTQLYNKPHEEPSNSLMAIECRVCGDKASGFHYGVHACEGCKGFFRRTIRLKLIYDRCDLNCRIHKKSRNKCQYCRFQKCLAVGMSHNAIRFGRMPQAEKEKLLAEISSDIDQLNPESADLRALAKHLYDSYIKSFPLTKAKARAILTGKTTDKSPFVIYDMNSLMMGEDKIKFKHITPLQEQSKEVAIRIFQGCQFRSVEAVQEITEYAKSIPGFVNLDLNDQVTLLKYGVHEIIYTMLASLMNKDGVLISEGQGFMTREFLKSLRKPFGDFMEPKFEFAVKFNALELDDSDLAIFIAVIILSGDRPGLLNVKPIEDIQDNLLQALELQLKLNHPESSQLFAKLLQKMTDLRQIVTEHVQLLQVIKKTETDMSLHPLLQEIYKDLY

Structure (SMILES) | EC50 [µM]
Cc1cc(SC(Cc2ccccc2)c2ccc(-c3ccc(C(F)(F)F)cc3)cc2)ccc1OCC(=O)O (stereo not drawn) | > 10
Cc1cc(SC(Cc2ccccc2)c2ccc(-c3ccc(C(F)(F)F)cc3)nc2)ccc1OCC(=O)O (stereo not drawn) | > 10

system: not listed separately; assay: Half life in Sprague-Dawley rat at 1 mg/kg, iv by LC-MS/MS analysis; format: ADME, organism-based; details: in vivo
In short: (§1)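 Rats (n = 4) given 1 mg/kg iv. Vehicle: ethanol 10%, DMSO 10%, Cremophor EL 10%, water 50%, PEG400 30%. Parameters calculated from composite mean plasma concentration–time data, reported as mean ± SD.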

Structure (SMILES) | half-life [h]
Cc1cc(SC(Cc2ccccc2)c2ccc(-c3ccc(C(F)(F)F)cc3)cc2)ccc1OCC(=O)O (stereo not drawn) | 3.6

system: not listed separately; assay: Cmax in Sprague-Dawley rat at 10 mg/kg, po by LC-MS/MS analysis; format: ADME, organism-based; design: dose 10 mg/kg, route oral; details: in vivo
In short: (§2)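 Formulation: ethanol 10%, DMSO 10%, Cremophor EL 10%, […], PEG400 30%. PK parameters taken from composite mean plasma concentration–time profiles, given as mean ± SD.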

Structure (SMILES) | Cmax [ng/mL]
Cc1cc(SC(Cc2ccccc2)c2ccc(-c3ccc(C(F)(F)F)cc3)cc2)ccc1OCC(=O)O (stereo not drawn) | 2320

system: not listed separately; assay: Clearance in Sprague-Dawley rat at 1 mg/kg, iv by LC-MS/MS analysis; format: ADME, organism-based; details: in vivo; in short: as §1

Structure (SMILES) | clearance [mL/min/kg]
Cc1cc(SC(Cc2ccccc2)c2ccc(-c3ccc(C(F)(F)F)cc3)cc2)ccc1OCC(=O)O (stereo not drawn) | 4

target: CYP3A4 (Homo sapiens, UniProt P08684); assay: Inhibition of midazolam 1'-hydroxylase activity of CYP3A4 in human liver microsomes at 10 uM preincubated for 5 mins followed by NADPH addition measured after 15 mins by LC-MS/MS analysis; format: ADME; details: probe midazolam (1'-hydroxylation)
In short: (§3)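 Compound incubated with liver microsomes and isotype-specific CYP substrates for 15 min. Activity expressed as percent inhibition relative to incubation without compound. Values are means of duplicates.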

CYP3A4, sequence (P08684 whole entry): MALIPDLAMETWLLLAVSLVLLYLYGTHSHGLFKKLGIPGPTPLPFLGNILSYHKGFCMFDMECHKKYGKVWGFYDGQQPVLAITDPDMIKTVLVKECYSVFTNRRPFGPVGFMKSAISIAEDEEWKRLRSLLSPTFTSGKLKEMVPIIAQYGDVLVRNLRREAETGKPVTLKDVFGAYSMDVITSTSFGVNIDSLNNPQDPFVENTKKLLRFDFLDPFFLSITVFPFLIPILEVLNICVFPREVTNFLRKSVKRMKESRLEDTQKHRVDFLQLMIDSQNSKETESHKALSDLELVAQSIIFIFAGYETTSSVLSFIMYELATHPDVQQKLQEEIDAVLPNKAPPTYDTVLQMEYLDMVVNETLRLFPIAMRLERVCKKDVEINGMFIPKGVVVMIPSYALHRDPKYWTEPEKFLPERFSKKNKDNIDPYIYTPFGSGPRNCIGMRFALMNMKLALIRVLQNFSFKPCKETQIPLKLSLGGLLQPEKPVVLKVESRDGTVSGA

Structure (SMILES) | inhibition at 0.25 h, 10 µM [%]
Cc1cc(SC(Cc2ccccc2)c2ccc(-c3ccc(C(F)(F)F)cc3)cc2)ccc1OCC(=O)O (stereo not drawn) | 7.3

system: not listed separately; assay: Metabolic stability in human liver microsomes assessed as parent compound remaining at 1 uM after 30 mins in presence of NADPH by LC-MS/MS analysis; format: ADME, microsome; details: read-out: Stability
In short: (§4)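 Compound incubated with liver microsomes for 30 min. Percentage of parent remaining quantified by LC-MS/MS. Means of duplicate determinations.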

Structure (SMILES) | remaining at 0.5 h, 1 µM [%]
Cc1cc(SC(Cc2ccccc2)c2ccc(-c3ccc(C(F)(F)F)cc3)cc2)ccc1OCC(=O)O (stereo not drawn) | 99.8

target: CYP2D6 (Homo sapiens, UniProt P10635); assay: Inhibition of dextromethorphan O-demethylase activity of CYP2D6 in human liver microsomes at 10 uM preincubated for 5 mins followed by NADPH addition measured after 15 mins by LC-MS/MS analysis; format: ADME; details: probe dextromethorphan (O-demethylation); in short: as §3
Sequence (P10635 whole entry): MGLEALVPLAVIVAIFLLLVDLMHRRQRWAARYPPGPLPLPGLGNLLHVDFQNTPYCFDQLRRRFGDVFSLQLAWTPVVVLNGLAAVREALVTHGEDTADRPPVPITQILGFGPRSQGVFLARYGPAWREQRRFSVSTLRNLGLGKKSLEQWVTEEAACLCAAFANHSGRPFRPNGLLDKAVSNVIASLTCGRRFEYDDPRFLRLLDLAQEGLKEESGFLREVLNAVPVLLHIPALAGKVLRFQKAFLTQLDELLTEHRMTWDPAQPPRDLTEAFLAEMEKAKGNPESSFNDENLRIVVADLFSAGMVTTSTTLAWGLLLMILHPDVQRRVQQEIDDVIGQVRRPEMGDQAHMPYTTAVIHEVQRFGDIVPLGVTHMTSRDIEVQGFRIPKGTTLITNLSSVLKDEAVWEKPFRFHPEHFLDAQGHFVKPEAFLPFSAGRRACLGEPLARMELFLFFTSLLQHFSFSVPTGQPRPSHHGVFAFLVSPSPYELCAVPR

Structure (SMILES) | inhibition at 0.25 h, 10 µM [%]
Cc1cc(SC(Cc2ccccc2)c2ccc(-c3ccc(C(F)(F)F)cc3)cc2)ccc1OCC(=O)O (stereo not drawn) | 0

system: not listed separately; assay: Oral bioavailability in Sprague-Dawley rat at 10 mg/kg by LC-MS/MS analysis; format: ADME, organism-based; details: in vivo; in short: as §2

Structure (SMILES) | bioavailability [%]
Cc1cc(SC(Cc2ccccc2)c2ccc(-c3ccc(C(F)(F)F)cc3)cc2)ccc1OCC(=O)O (stereo not drawn) | 32.6

system: not listed separately; assay: Total AUC in Sprague-Dawley rat at 10 mg/kg, po by LC-MS/MS analysis; format: ADME, organism-based; design: dose 10 mg/kg, route oral, time AUCmax; details: in vivo; in short: as §2

Structure (SMILES) | AUC [ng·h/mL]
Cc1cc(SC(Cc2ccccc2)c2ccc(-c3ccc(C(F)(F)F)cc3)cc2)ccc1OCC(=O)O (stereo not drawn) | 12500

system: not listed separately; assay: Total AUC in Sprague-Dawley rat at 1 mg/kg, iv by LC-MS/MS analysis; format: ADME, organism-based; design: dose 1 mg/kg, route intravenous, time AUCmax; details: in vivo; in short: as §1

Structure (SMILES) | AUC [ng·h/mL]
Cc1cc(SC(Cc2ccccc2)c2ccc(-c3ccc(C(F)(F)F)cc3)cc2)ccc1OCC(=O)O (stereo not drawn) | 3830

system: not listed separately; assay: Volume of distribution at steady state in Sprague-Dawley rat at 1 mg/kg, iv by LC-MS/MS analysis; format: ADME, organism-based; details: in vivo, read-out: Vdss; in short: as §1

Structure (SMILES) | Vd [L/kg]
Cc1cc(SC(Cc2ccccc2)c2ccc(-c3ccc(C(F)(F)F)cc3)cc2)ccc1OCC(=O)O (stereo not drawn) | 1

system: not listed separately; assay: Metabolic stability in dog liver microsomes assessed as parent compound remaining at 1 uM after 30 mins in presence of NADPH by LC-MS/MS analysis; format: ADME, Canis lupus familiaris, microsome; details: read-out: Stability; in short: as §4

Structure (SMILES) | remaining at 0.5 h, 1 µM [%]
Cc1cc(SC(Cc2ccccc2)c2ccc(-c3ccc(C(F)(F)F)cc3)cc2)ccc1OCC(=O)O (stereo not drawn) | > 100

system: not listed separately; assay: Metabolic stability in rat liver microsomes assessed as parent compound remaining at 1 uM after 30 mins in presence of NADPH by LC-MS/MS analysis; format: ADME, microsome; details: read-out: Stability; in short: as §4

Structure (SMILES) | remaining at 0.5 h, 1 µM [%]
Cc1cc(SC(Cc2ccccc2)c2ccc(-c3ccc(C(F)(F)F)cc3)cc2)ccc1OCC(=O)O (stereo not drawn) | > 100

system: not listed separately; assay: Permeability of the compound at 10 uM at pH 7.4 after 5 hrs by PAMPA; format: ADME; details: read-out: permeability
In short: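 PAMPA. Effective permeability calculated after 5 h. Values are the mean of four determinations.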

Structure (SMILES) | Papp at 5 h, 10 µM [×10⁻⁶ cm/s]
Cc1cc(SC(Cc2ccccc2)c2ccc(-c3ccc(C(F)(F)F)cc3)cc2)ccc1OCC(=O)O (stereo not drawn) | 9.54

system: not listed separately; assay: Tmax in Sprague-Dawley rat at 10 mg/kg, po by LC-MS/MS analysis; format: ADME, organism-based; details: in vivo; in short: as §2

Structure (SMILES) | Tmax [h]
Cc1cc(SC(Cc2ccccc2)c2ccc(-c3ccc(C(F)(F)F)cc3)cc2)ccc1OCC(=O)O (stereo not drawn) | 4.5

target: CYP2C9 (Homo sapiens, UniProt P11712); assay: Inhibition of tolbutamide 4-hydroxylase activity of CYP2C9 in human liver microsomes at 10 uM preincubated for 5 mins followed by NADPH addition measured after 15 mins by LC-MS/MS analysis; format: ADME; details: probe tolbutamide (4-hydroxylation); in short: as §3
Sequence (P11712 whole entry): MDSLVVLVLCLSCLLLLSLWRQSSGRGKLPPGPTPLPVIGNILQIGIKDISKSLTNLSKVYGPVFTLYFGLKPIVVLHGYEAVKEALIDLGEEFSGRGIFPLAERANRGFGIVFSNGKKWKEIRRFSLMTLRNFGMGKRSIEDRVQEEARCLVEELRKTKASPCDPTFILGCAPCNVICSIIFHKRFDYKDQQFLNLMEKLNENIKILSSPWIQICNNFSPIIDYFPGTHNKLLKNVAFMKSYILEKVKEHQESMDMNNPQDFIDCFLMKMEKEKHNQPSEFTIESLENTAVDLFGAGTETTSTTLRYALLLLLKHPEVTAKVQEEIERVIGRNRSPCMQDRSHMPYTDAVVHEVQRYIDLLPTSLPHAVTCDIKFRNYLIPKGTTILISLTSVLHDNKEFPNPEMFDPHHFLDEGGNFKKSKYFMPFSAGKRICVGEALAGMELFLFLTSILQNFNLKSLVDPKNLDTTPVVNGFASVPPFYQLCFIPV

Structure (SMILES) | inhibition at 0.25 h, 10 µM [%]
Cc1cc(SC(Cc2ccccc2)c2ccc(-c3ccc(C(F)(F)F)cc3)cc2)ccc1OCC(=O)O (stereo not drawn) | 35.5

target: T2, CYP1A2 (Homo sapiens, UniProt P05177); assay: Inhibition of phenacetin O-deethylase activity of CYP1A2 in human liver microsomes at 10 uM preincubated for 5 mins followed by NADPH addition measured after 15 mins by LC-MS/MS analysis; format: ADME; details: probe phenacetin (O-deethylation); in short: as §3
T2 sequence (P05177 whole entry): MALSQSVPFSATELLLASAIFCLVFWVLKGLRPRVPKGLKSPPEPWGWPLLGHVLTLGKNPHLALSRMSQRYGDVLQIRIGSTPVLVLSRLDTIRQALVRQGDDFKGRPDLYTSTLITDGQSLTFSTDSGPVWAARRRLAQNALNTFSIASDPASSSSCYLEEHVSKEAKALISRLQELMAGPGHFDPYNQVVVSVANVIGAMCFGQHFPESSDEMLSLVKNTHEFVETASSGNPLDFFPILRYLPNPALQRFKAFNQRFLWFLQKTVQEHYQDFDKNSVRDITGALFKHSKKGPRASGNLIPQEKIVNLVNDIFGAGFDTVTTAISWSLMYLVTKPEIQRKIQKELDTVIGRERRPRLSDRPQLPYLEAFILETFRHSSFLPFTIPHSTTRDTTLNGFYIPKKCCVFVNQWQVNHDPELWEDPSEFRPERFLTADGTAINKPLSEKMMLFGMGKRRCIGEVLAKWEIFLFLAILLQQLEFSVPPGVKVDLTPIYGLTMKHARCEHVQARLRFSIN

Structure (SMILES) | inhibition at 0.25 h, 10 µM [%]
Cc1cc(SC(Cc2ccccc2)c2ccc(-c3ccc(C(F)(F)F)cc3)cc2)ccc1OCC(=O)O (stereo not drawn) | 1.5

target: T3, Peroxisome proliferator-activated receptor alpha (Homo sapiens, UniProt Q07869); assay: Transactivation of human PPARalpha expressed in monkey CV-1 cells coexpressing TK-PPRE-Luc after 24 hrs by luciferase reporter gene assay; format: cell-based; details: not given
T3 sequence (Q07869 whole entry): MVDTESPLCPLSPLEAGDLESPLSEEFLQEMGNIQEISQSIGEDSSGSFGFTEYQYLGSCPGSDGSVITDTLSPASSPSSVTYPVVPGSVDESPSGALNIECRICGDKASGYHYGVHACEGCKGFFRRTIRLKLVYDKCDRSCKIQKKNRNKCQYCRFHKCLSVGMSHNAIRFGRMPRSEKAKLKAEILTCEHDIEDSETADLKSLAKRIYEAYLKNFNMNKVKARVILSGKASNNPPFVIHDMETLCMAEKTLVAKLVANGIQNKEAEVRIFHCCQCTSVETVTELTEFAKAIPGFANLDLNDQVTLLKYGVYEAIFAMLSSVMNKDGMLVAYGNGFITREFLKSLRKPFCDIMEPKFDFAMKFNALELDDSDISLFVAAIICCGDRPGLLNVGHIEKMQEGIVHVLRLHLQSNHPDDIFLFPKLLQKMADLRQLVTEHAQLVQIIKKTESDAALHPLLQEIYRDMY

Structure (SMILES) | EC50 [µM]
Cc1cc(SC(Cc2ccccc2)c2ccc(-c3ccc(C(F)(F)F)cc3)cc2)ccc1OCC(=O)O (stereo not drawn) | > 10
Cc1cc(SC(Cc2ccccc2)c2ccc(-c3ccc(C(F)(F)F)cc3)nc2)ccc1OCC(=O)O (stereo not drawn) | > 10

system: not listed separately; assay: Metabolic stability in mouse liver microsomes assessed as parent compound remaining at 1 uM after 30 mins in presence of NADPH by LC-MS/MS analysis; format: ADME, microsome; details: read-out: Stability; in short: as §4

Structure (SMILES) | remaining at 0.5 h, 1 µM [%]
Cc1cc(SC(Cc2ccccc2)c2ccc(-c3ccc(C(F)(F)F)cc3)cc2)ccc1OCC(=O)O (stereo not drawn) | > 100

target: Voltage-gated inwardly rectifying potassium channel KCNH2 (Homo sapiens, UniProt Q12809); assay: Inhibition of human ERG after 4 hrs by fluorescence polarization assay; details: not given
In short: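 hERG channel binding measured by a fluorescence polarization (Predictor) assay. IC50 obtained by four-parameter non-linear regression.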

Voltage-gated inwardly rectifying potassium channel KCNH2, sequence (Q12809 whole entry): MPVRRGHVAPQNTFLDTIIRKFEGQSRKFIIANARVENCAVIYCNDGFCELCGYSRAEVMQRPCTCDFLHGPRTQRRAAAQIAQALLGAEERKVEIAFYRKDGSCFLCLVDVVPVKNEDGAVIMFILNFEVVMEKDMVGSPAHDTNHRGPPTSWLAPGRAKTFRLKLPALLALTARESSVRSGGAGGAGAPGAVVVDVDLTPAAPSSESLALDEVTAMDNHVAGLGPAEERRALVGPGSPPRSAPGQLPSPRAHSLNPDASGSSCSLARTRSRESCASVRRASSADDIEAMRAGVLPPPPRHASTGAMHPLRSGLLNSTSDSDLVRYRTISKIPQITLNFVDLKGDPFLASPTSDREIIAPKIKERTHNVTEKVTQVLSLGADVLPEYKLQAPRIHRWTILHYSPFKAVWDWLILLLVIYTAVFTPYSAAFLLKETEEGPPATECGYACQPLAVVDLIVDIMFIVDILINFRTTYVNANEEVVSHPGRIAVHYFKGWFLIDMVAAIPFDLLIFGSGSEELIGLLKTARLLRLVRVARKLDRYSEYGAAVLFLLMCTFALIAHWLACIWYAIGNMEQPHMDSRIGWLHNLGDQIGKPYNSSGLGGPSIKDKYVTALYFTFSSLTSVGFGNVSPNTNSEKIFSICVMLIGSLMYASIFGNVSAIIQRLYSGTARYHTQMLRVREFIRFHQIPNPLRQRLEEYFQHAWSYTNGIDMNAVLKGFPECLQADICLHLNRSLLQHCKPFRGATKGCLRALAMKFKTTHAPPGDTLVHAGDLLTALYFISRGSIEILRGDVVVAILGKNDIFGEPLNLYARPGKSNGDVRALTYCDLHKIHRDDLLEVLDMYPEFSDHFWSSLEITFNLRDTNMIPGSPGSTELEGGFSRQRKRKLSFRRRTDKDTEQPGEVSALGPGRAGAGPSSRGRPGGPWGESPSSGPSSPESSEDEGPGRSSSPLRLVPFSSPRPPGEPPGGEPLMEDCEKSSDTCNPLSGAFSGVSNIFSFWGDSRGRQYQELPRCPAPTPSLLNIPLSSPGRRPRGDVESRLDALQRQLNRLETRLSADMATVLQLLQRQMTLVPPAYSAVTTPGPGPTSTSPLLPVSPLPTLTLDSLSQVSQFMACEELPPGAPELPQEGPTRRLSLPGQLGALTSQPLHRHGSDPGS

Structure (SMILES) | IC50 [µM]
Cc1cc(SC(Cc2ccccc2)c2ccc(-c3ccc(C(F)(F)F)cc3)cc2)ccc1OCC(=O)O (stereo not drawn) | > 10

target: CYP2C19 (Homo sapiens, UniProt P33261); assay: Inhibition of S-mephenytoin 4-hydroxylase activity of CYP2C19 in human liver microsomes at 10 uM preincubated for 5 mins followed by NADPH addition measured after 15 mins by LC-MS/MS analysis; format: ADME; details: probe S-mephenytoin (4-hydroxylation); in short: as §3
Sequence (P33261 whole entry): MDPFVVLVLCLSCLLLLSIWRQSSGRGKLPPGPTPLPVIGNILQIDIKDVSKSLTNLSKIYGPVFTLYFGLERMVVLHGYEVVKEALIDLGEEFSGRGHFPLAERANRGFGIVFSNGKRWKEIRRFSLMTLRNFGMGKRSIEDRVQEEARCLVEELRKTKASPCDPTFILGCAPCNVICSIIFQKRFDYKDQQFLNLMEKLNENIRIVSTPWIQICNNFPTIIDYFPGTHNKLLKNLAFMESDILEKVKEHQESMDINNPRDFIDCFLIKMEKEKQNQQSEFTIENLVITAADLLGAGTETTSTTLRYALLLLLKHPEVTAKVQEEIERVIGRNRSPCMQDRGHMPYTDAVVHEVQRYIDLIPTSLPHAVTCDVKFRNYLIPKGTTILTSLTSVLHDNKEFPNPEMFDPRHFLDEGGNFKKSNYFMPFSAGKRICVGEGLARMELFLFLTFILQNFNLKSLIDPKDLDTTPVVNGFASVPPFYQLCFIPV

Structure (SMILES) | inhibition at 0.25 h, 10 µM [%]
Cc1cc(SC(Cc2ccccc2)c2ccc(-c3ccc(C(F)(F)F)cc3)cc2)ccc1OCC(=O)O (stereo not drawn) | 4.3
